Data published in ChEMBL document CHEMBL1140356, “Developing microcolin A analogs as biological probes” (Bioorg Med Chem Lett, 2005).

Legend:
[1] = system: P388; test: Cytotoxicity against P-388 cell line (mouse T-cell leukemia cells); type: functional, cell-based
In short: (§1)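 Growth-inhibition assay on cultured cells, reported as IC50. […] used primary mouse lymphocytes, either PMA/ionomycin-stimulated or in a mixed lymphocyte reaction. C2C12 are nontransformed mouse myoblasts. BAE are primary bovine aortic endothelial cells.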

[2] = Cytotoxicity against mouse PMA ionomycin-stimulated lymphocytes; type: functional; in short: as §1
[3] = Cytotoxicity against BAE cell line (bovine aortic endothelial cells); type: functional, cell-based; details: Bos taurus; in short: as §1
[4] = species on record: Mus musculus; test: Cytotoxicity against mouse mixed lymphocyte reaction; type: functional; in short: as §1
[5] = Cytotoxicity against C2C12 cell line (mouse myoblast cells); type: functional, cell-based; in short: as §1
[6] = system: Jurkat; test: Cytotoxicity against Jurkat cell line (human T-cell leukemia cells); type: functional, cell-based; in short: as §1
[7] = system: EL4; test: Cytotoxicity against mouse thymoma cells (EL-4 cell lines); type: functional, cell-based; in short: as §1
[8] = system: N1E-115; test: Cytotoxicity against N1E-115 cell line (mouse neuroblastoma cells); type: functional, cell-based; in short: as §1
[9] = system: EL4; test: Cytotoxicity against EL-4 cell line (mouse thymoma); type: functional, cell-based
In short: (§2)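 Cell proliferation inhibition measured in cultured cells; value reported as IC50.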

[10] = system: P388; test: Cytotoxicity against P-388 cell line (mouse T-cell leukemia); type: functional, cell-based; in short: as §2
[11] = system: EL4; test: Cytotoxicity against EL-4 cell line (mouse thymoma cells); type: functional, cell-based; in short: as §1

## CCCCCCCC(=O)N(C)[C@@H](CC(C)C)C(=O)N[C@H](C(=O)N(C)[C@H](C(=O)N1C[C@@H](O)C[C@H]1C(=O)N1C(=O)C=C[C@@H]1C)C(C)C)C(C)OC(C)=O (some centres undefined)
[1]
  IC50: 0.0667 µM
[2]
  IC50: 30.3 nM
[3]
  IC50: 36.7 nM
[4]
  IC50: 32.8 nM
[5]
  IC50: 43.4 nM
[6]
  IC50: 39.4 nM
[7]
  IC50: 45.6 nM
[8]
  IC50: 35.9 nM

## CC(=O)OC(C)[C@H](NC(=O)[C@H](CC(C)C)N(C)C(=O)CCOCCOCCOCCOCCNC(=O)CCCC[C@@H]1SC[C@@H]2NC(=O)N[C@@H]21)C(=O)N(C)[C@H](C(=O)N1C[C@@H](O)C[C@H]1C(=O)N1C(=O)C=C[C@@H]1C)C(C)C (some centres undefined)
[9]
  IC50: 10 µM
[10]
  IC50: 10 µM

## CCCCCCCC(=O)N(C)[C@@H](CC(C)C)C(=O)N[C@H](C(=O)N(C)[C@H](C(=O)N1C[C@@H](O)C[C@H]1C(=O)N1C(=O)C=C[C@H]1C)C(C)C)C(C)OC(C)=O (some centres undefined)
[1]
  IC50: 7 µM
[11]
  IC50: 6 µM

## CCCCCCCC(=O)N(C)[C@@H](CC(C)C)C(=O)N[C@H](C(=O)N(C)[C@H](C(=O)N1CCC[C@H]1C(=O)N1C(=O)C=C[C@@H]1C)C(C)C)C(C)OC(C)=O (some centres undefined)
[1]
  IC50: 5 µM
[11]
  IC50: 6 µM
